Data: PubChem BioAssay
Inconclusive results are not listed.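 Rule for the calls, unless noted: active = cell viability at or below a set limit in both duplicate runs, the limit being the all-compound median minus 4 SD (cut at about 23% in these data, passing the limit was not always enough); inconclusive = no clear call, values can overlap the other calls; inactive = the rest.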

How the values were obtained:
[1] = S. cerevisiae growth inhibition in permissive medium (OD615), pilot counter-assay for S. cerevisiae lifespan shortening project, permissive growth control (AID 705;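 active = growth inhibition above 25% in both replicates, a cutoff set 3 SD above the mean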); details: OD615, 24 h, at 10 µM, active compounds read high
In short: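 assay system = Saccharomyces cerevisiae strain carrying genetically modified DeaD replicative-lifespan system | medium = SC raffinose/galactose permissive medium | dosing = 10 µM single dose, 0.25% DMSO | schedule = 24 h compound exposure at 30 °C after 4 h pre-growth | measured by = OD at 615 nm | read-out basis = growth inhibition from lowered OD615 after 24 h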

[2] = S. cerevisiae growth inhibition in restrictive medium, OD615, pilot screen, restrictive growth control, yeast lifespan reduction project (AID 706;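 active = growth inhibition above a set limit, 3 SD over mean compound inhibition, in both replicates, cut at about 43% in these data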;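 note: modified DeaD lifespan yeast strain shifted to restrictive glucose medium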); details: OD615, 48 h, at 10 µM, active compounds read high
In short: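 Buffer or medium: CSMM-D glucose medium. Material: genetically modified Saccharomyces cerevisiae, DeaD replicative lifespan assay strain. Times: 48 h compound exposure at 30 °C. Measured by: optical density at 615 nm.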

[3] = doxorubicin toxicity protection in MRP-1 cells – H69AR cells, CellTiter-Glo, duplicate, MRP-1 activator project, pilot screen (AID 807;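 active = viability increase at or above a cutoff of the median across tested compounds plus 3 SD, cut at about 8.5% in these data, passing the limit was not always enough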;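 note: compound pretreatment 18-22 h then 72 h combined with doxorubicin; 0% = doxorubicin alone and 100% = vehicle without doxorubicin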); details: H69AR viability with doxorubicin, CellTiter-Glo luminescence; at 10 µM; active compounds read high
[4] = viability of HCT116 without oncogenic beta-catenin – human colon tumor cells, pilot screen (AID 823); details: HCT116 beta-catenin knockout viability, CellTiter-Glo, 60 h; at 10 µM; active compounds read low;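 note: 0% = wells killed by 20 µM Hyamine and 100% = untreated DMSO cell wells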
[5] = viability of PTEN-null HCT116 cells – cell-based, HCT116 clonal line, CellTiter-Glo, pilot screen (AID 824;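 active = viability at or below 27.92% in each of two runs, the all-compound median minus 4 SD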;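 note: 0% = 20 µM Hyamine control and 100% = vehicle cell control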); details: HCT116 PTEN-deleted viability, 60 h, at 10 µM, active compounds read low
[6] = RAM pathway blockade in budding yeast – dse1pr::URA3 reporter, 5-FOA selection, pilot screen (AID 869;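 active = inhibition over a set limit, the all-compound mean plus 3 SD, in both replicate runs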;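 note: 0% = DMSO wells with no growth and 100% = 10 µM 1-NA-PP1 with full growth; RAM network block rescues cells from 5-FOA so hits raise OD615 growth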); details: S. cerevisiae dse1pr::URA3 5-FOA growth, OD615, 2 d; at 10 µM; active compounds read high; strain carries analog-sensitive mutant Cbk1 kinase
[7] = RAM signaling pathway blockade in yeast – S. cerevisiae, Pdr1DBD-CYC8 efflux-inhibited sensitized strain, primary screen (AID 1298;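 active = RAM network inhibition above 8.4% in each of two replicates, 3 SD over the compound average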;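 note: 0% = DMSO untreated cells without growth and 100% = 10 µM 1-NA-PP1 full growth; higher means more yeast growth rescued from 5-FOA killing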); details: S. cerevisiae cbk1-as DSE1-URA3 strain, 5-FOA growth OD615, 2 d; at 50 µM; active compounds read high

OC(COc1ccccc1Cl)CN1CCN(CC(O)COc2ccccc2Cl)CC1 (configuration not stated)
inactive: growth inhibition [1] 3.62% | growth inhibition [2] -11.8% | viability increase [3] -5.92% | viability [4] 73.3% | viability [5] 81.9% | inhibition [6] 0.495% | RAM network inhibition [7] 3.13%

CCOc1ccc(N(CC(=O)NCC(C)C)S(C)(=O)=O)cc1
inactive: growth inhibition [1] 6.66% | growth inhibition [2] -4.28% | viability increase [3] -0.04% | viability [4] 98% | viability [5] 102% | inhibition [6] 0.96% | RAM network inhibition [7] 1.12%

COc1ccccc1CNC(=O)CS(=O)Cc1nc(-c2ccccc2C)oc1C (configuration not stated)
inactive: growth inhibition [1] -4.17% | growth inhibition [2] 12.7% | viability increase [3] -0.18% | viability [4] 101% | viability [5] 93.4% | inhibition [6] 1.66% | RAM network inhibition [7] 2.33%

O=C(O)c1cc2nc(C3CC3)cc(C(F)(F)F)n2n1
inactive: growth inhibition [1] -2.34% | growth inhibition [2] -2.47% | viability increase [3] 0.62% | viability [4] 102% | viability [5] 90.1% | inhibition [6] 1.67% | RAM network inhibition [7] -2.13%

O=C(CN1CCN(CC(=O)Nc2ccccn2)CC1)Nc1ccccn1
inactive: growth inhibition [1] -2.54% | growth inhibition [2] -0.335% | viability increase [3] -0.95% | viability [4] 98.6% | viability [5] 97.6% | inhibition [6] 0.705% | RAM network inhibition [7] 6.03%

COc1ccc(-c2nc(CSCC(=O)N3CCN(C4CCCCC4)CC3)c(C)o2)cc1OC
inactive: growth inhibition [1] -5.55% | growth inhibition [2] 7.03% | viability increase [3] -1.54% | viability [4] 87.8% | viability [5] 96.3% | inhibition [6] 1.04% | RAM network inhibition [7] 2.38%

COc1cc(NC(=O)C2CCCN2C(=O)C2CCC(C)CC2)cc(OC)c1OC (configuration not stated)
inactive: growth inhibition [1] -6.57% | growth inhibition [2] -3.52% | viability increase [3] -1.44% | viability [4] 96.3% | viability [5] 93.2% | inhibition [6] 2.65% | RAM network inhibition [7] 1.46%

Cc1ccc(-c2cc(C(F)(F)F)n3ncc(C(=O)NCc4ccco4)c3n2)cc1
inactive: growth inhibition [1] -5.88% | growth inhibition [2] -12.6% | viability increase [3] -5.85% | viability [4] 74% | viability [5] 75.4% | inhibition [6] 2.67% | RAM network inhibition [7] 3.41%

Cc1cc(NCc2ccco2)nc2cc(O)ccc12
inactive: growth inhibition [1] -11.9% | growth inhibition [2] -28.8% | viability increase [3] -5.57% | viability [4] 92.7% | viability [5] 93.4% | inhibition [6] 1.35% | RAM network inhibition [7] 1.95%

N#Cc1nc(-c2ccccc2F)oc1NCc1ccccc1
inactive: growth inhibition [1] -4.66% | growth inhibition [2] 11.3% | viability increase [3] 1.59% | viability [4] 107% | viability [5] 90.5% | inhibition [6] 1.98% | RAM network inhibition [7] 3.96%

O=C(O)CC(Cn1cnnn1)c1ccccc1 (configuration not stated)
inactive: growth inhibition [1] 3.8% | growth inhibition [2] -2.96% | viability increase [3] -0.66% | viability [4] 103% | viability [5] 101% | inhibition [6] 1.12% | RAM network inhibition [7] 2.58%

CCCn1c(C2CC(=O)N(c3cc(OC)ccc3OC)C2)nc2ccccc21 (configuration not stated)
inactive: growth inhibition [1] -6.39% | growth inhibition [2] -14.7% | viability increase [3] -2.88% | viability [4] 98.4% | viability [5] 94.8% | inhibition [6] 1.6% | RAM network inhibition [7] 5%

COC(=O)c1ccccc1NC(=O)CSc1nc(N)cc(N)n1
inactive: growth inhibition [1] -11.6% | growth inhibition [2] 5.95% | viability increase [3] -2.46% | viability [4] 94.1% | viability [5] 98.3% | inhibition [6] 0.39% | RAM network inhibition [7] -0.05%

Cc1nn(C(=O)CN2C(=O)c3ccccc3C2=O)c(C)c1Br
inactive: growth inhibition [1] -4.13% | growth inhibition [2] 3.1% | viability increase [3] -1.05% | viability [4] 101% | viability [5] 103% | inhibition [6] 0.84% | RAM network inhibition [7] 4.29%

O=C1c2ccccc2C(Nc2ccc(S(=O)(=O)N3CCCCC3)cc2)N1c1ccccn1 (configuration not stated)
inactive: growth inhibition [1] -3.39% | growth inhibition [2] -7.4% | viability increase [3] -4.22% | viability [4] 67.8% | viability [5] 65.4% | inhibition [6] 2.17% | RAM network inhibition [7] 3.68%

COc1ccc(S(=O)(=O)n2cnc3cc(C)c(C)cc32)cc1
inactive: growth inhibition [1] 3.51% | growth inhibition [2] 6.05% | viability increase [3] -1.56% | viability [4] 90.9% | viability [5] 93.4% | inhibition [6] 1.26% | RAM network inhibition [7] -1.04%

Cc1occc1C(=O)NC(C)CCc1ccccc1 (configuration not stated)
inactive: growth inhibition [1] -7.82% | growth inhibition [2] 2.38% | viability increase [3] -0.95% | viability [4] 91.8% | viability [5] 94.1% | inhibition [6] 3.1% | RAM network inhibition [7] 0.62%

O=C(Nc1ccncc1)c1ccc2c(c1)OCCO2
inactive: growth inhibition [1] 1.55% | growth inhibition [2] -11.1% | viability increase [3] 0.93% | viability [4] 85.6% | viability [5] 84% | inhibition [6] 1.98% | RAM network inhibition [7] 5.5%

Cc1cccc(OCC(=O)Nc2ccc3c(c2)OCO3)c1C
inactive: growth inhibition [1] -5.98% | growth inhibition [2] -2.99% | viability increase [3] -0.26% | viability [4] 103% | viability [5] 103% | inhibition [6] 1.77% | RAM network inhibition [7] 7.79%

O=C(C(c1ccccc1)c1ccccc1)N1CCOCC1
inactive: growth inhibition [1] -6.96% | growth inhibition [2] 1.92% | viability increase [3] -1.34% | viability [4] 100% | viability [5] 95.9% | inhibition [6] 0.87% | RAM network inhibition [7] 0.31%

Cc1ccc(Cl)cc1N1CCN(C(=O)COc2ccc(S(=O)(=O)NC(C)C)cc2)CC1
inactive: growth inhibition [1] 4.32% | growth inhibition [2] -7.2% | viability increase [3] -4.67% | viability [4] 37.3% | viability [5] 54.8% | inhibition [6] 1% | RAM network inhibition [7] 6.06%

CCOC(=O)N1CCN(C(=O)c2oc(=O)c3ccccc3c2-c2ccc(C)cc2)CC1
inactive: growth inhibition [1] -8.36% | growth inhibition [2] -8.23% | viability increase [3] 1.15% | viability [4] 96.2% | viability [5] 102% | inhibition [6] 1.23% | RAM network inhibition [7] 3.87%

O=C(NC1CCCCC1)N1CCCCCC1
inactive: growth inhibition [1] 1.12% | growth inhibition [2] -18% | viability increase [3] -0.52% | viability [4] 96.6% | viability [5] 97.5% | inhibition [6] 0.64% | RAM network inhibition [7] 3.56%

CN(C)c1ccc(C2N(c3ccc(Cl)cc3)C(=O)C3CCCN32)cc1 (configuration not stated)
inactive: growth inhibition [1] -2.63% | growth inhibition [2] 6.78% | viability increase [3] -1.01% | viability [4] 98.1% | viability [5] 98.7% | inhibition [6] 2.37% | RAM network inhibition [7] 1.57%

C=C(C)CSc1nnc(-c2cccc(Cl)c2)n1N
inactive: growth inhibition [1] 3.94% | growth inhibition [2] 14.4% | viability increase [3] 0.23% | viability [4] 95.9% | viability [5] 91.5% | inhibition [6] 1.77% | RAM network inhibition [7] -0.48%

CCOc1ccc(C2N(c3ccc(Cl)cc3)C(=O)C3CCCN32)cc1OC (configuration not stated)
inactive: growth inhibition [1] -2.75% | growth inhibition [2] -6.81% | viability increase [3] -1.98% | viability [4] 98.7% | viability [5] 95.8% | inhibition [6] -0.115% | RAM network inhibition [7] 5.42%

COCc1nnc(SCC(=O)Nc2cccc(Cl)c2C)n1-c1ccccc1
inactive: growth inhibition [1] -5.62% | growth inhibition [2] -13% | viability increase [3] -0.41% | viability [4] 107% | viability [5] 93.3% | inhibition [6] 0.57% | RAM network inhibition [7] 3.49%

CC1CN(C(=O)Nc2ccc3snnc3c2)c2ccccc21 (configuration not stated)
inactive: growth inhibition [1] -4.18% | growth inhibition [2] -6.81% | viability increase [3] -2.57% | viability [4] 82% | viability [5] 75% | inhibition [6] 2.52% | RAM network inhibition [7] 4.27%

O=C(O)CCCC(=O)N1CCc2cc(S(=O)(=O)N3CCc4ccccc43)ccc21
inactive: growth inhibition [1] -2.29% | growth inhibition [2] -2.17% | viability increase [3] -0.98% | viability [4] 90.7% | viability [5] 91.8% | inhibition [6] 1.98% | RAM network inhibition [7] 1.3%

CCCN1CCN(C(=O)CCCn2c(C)c3cnn(-c4ccccc4)c(=O)c3c2C)CC1
inactive: growth inhibition [1] -10.1% | growth inhibition [2] -6.09% | viability increase [3] -2.94% | viability [4] 102% | viability [5] 105% | inhibition [6] -0.215% | RAM network inhibition [7] 3.77%

Cc1ccc(S(=O)(=O)N2C(=S)SCC2(C)C)cc1
inactive: growth inhibition [1] -0.04% | growth inhibition [2] 14.3% | viability increase [3] -1.47% | viability [4] 91.9% | viability [5] 83.5% | inhibition [6] -1.13% | RAM network inhibition [7] 0.51%

OCCN1CCN(Cc2cccc(Oc3ccc(Cl)cc3)c2)CC1
inactive: growth inhibition [1] -4.24% | growth inhibition [2] -1.81% | viability increase [3] -3.74% | viability [4] 63.2% | viability [5] 73.1% | inhibition [6] 2.6% | RAM network inhibition [7] -0.21%

COc1ccc(C)cc1NC(=O)CN(c1ccc(F)cc1)S(C)(=O)=O
inactive: growth inhibition [1] -20.5% | growth inhibition [2] -18.5% | viability increase [3] -1.76% | viability [4] 92.4% | viability [5] 103% | inhibition [6] 1.31% | RAM network inhibition [7] 4.09%

CCCCCSc1nc2c(c(=O)[nH]c(=O)n2C)n1C
inactive: growth inhibition [1] -12.6% | growth inhibition [2] -5.52% | viability increase [3] -2.27% | viability [4] 90.3% | viability [5] 79.6% | inhibition [6] 2.1% | RAM network inhibition [7] 0.68%

CN1C(=O)CC(N2CCC(c3nc4ccccc4[nH]3)CC2)C1=O (configuration not stated)
inactive: growth inhibition [1] -11.7% | growth inhibition [2] -11.2% | viability increase [3] -0.66% | viability [4] 112% | viability [5] 98.9% | inhibition [6] 3.77% | RAM network inhibition [7] 3.31%

Cc1c(=O)n(OCc2ccccc2)c2ccccc2[n+]1[O-]
inactive: growth inhibition [1] -0.885% | growth inhibition [2] 1.5% | viability increase [3] -3.92% | viability [4] 95.9% | viability [5] 95.8% | inhibition [6] 0.09% | RAM network inhibition [7] 9.74%
